In data set [1] the test system is spreading 'orange' reporter (mKO2). As to the kind of experiment: Flow cytometry, MAT ΔREIII HSS 'orange' spreading reporter. The format is cell-based, Schizosaccharomyces pombe. Conditions: for spreading phenotype: Figure 3E-J run (fully separate from Figure 1). The essentials: (§1)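 Strains from −80°C stocks were revived on YES plates. Cells were grown overnight in 200 μL YES at 32°C to saturation. The next morning they were diluted 1:25 in YES into mid-log phase and analysed by flow cytometry for single-cell reporter fluorescence. Compensation and analysis followed a prior protocol.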
For orientation: A flow cytometer gives signals particle by particle.

Data set [2] deals with nucleation 'green' reporter (SF-GFP). Put plainly: Flow cytometry, MAT ΔREIII HSS 'green' nucleation reporter. Type of data set: cell-based, Schizosaccharomyces pombe. Particulars: separate experiment with Δckb1, SFigure 1J–L. The essentials:
as §1

In data set [3] the test system is pSwi6 (CKII-phosphorylated Swi6) (Schizosaccharomyces pombe). Put plainly: fluorescence polarization. Particulars: histone H3 Kc9me3 (methyl-lysine analog). (In general: Fluorescence polarisation rises when a labelled molecule tumbles more slowly, as on binding a larger partner.)
Data set [4] deals with pSwi6 S18/24A (CKII-phosphorylated) (Schizosaccharomyces pombe). As to the kind of experiment: fluorescence polarization.
Data set [5] has as its system H3K9me3 peptide (fluoresceinated H3 1-20). As to the kind of experiment: Fluorescence polarization, H3K9me3 tail peptide. The format is binding. The essentials:
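Fluoresceinated H3 1–20 K9me3 or K9me0 peptide was fixed at 100 nM. Purified Swi6, unphosphorylated or CK2-phosphorylated, was titrated at 0–200 μM. Fluorescence polarization was read at ex 485 / em 528 nm; Kd derived by curve fitting.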

Another data set deals with H3Kc9me3 mononucleosomes. Put plainly: Fluorescence polarization, H3Kc9me3. Type of data set: binding.
For data set [6], the system named is unpSwi6 (unphosphorylated Swi6) (Schizosaccharomyces pombe). As to the kind of experiment: fluorescence polarization. Particulars: histone H3K9 unmethylated.
The data set “SEC-MALS + cross-linking” deals with the molecule itself. As to the kind of experiment: SEC-MALS + cross-linking.
A further data set relates to H3K9me2. As to the kind of experiment: H3K9me2 ChIP-seq. The format is cell-based, S. pombe. The essentials:
(§2)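 Cells were grown overnight in YES at 32°C to saturation, diluted to OD 0.03 and grown to OD 1. 300×10^6 cells were fixed with 1% formaldehyde only and quenched with glycine. Chromatin was bead-beaten and sheared, then immunoprecipitated overnight at 4°C with anti-H3K9me2 or anti-H3K9me3. Reverse-crosslinked with proteinase K at 65°C. 40 bp paired-end reads; ChIP/input signal, mean of three repeats with 95% CI.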

In the next data set the test system is H3K9me3. Put plainly: H3K9me3 ChIP-seq. Type of data set: cell-based, S. pombe. Put shortly:
as §2

Data set [7] deals with genomic loci (nucleators, spreading zones, euchromatin). Put plainly: FLAG-Swi6 ChIP-seq. Type of data set: cell-based, S. pombe. Conditions: for FLAG-Swi6 accumulation at nucleation sites versus wildtype: spike-in normalized, Figure 5B. The essentials:
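FLAG ChIP: strains express FLAG-tagged Swi6 variants; IP with M2 anti-FLAG. pS18-pS24 ChIP: untagged strains; IP with anti-pS18-pS24 antibody; lysis buffer also contains 0.1 mM orthovanadate and 60 mM β-glycerophosphate. Both: grown to saturation in YES at 32°C, then 2 h at 18°C. 600×10^6 cells fixed with 1.5 mM EGS (30 min), then 1% formaldehyde (30 min). Drosophila spike-in added; three technical replicates; spike-in-adjusted cpm.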

In another data set the test system is heterochromatin foci. Put plainly: Swi6-GFP live cell imaging of nuclear foci. The format is cell-based, S. pombe. Particulars: Figure 4E,F. Put shortly:
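Swi6-GFP strains in a Sad1-mKO2 background were grown on YES 225 agar at 32°C for 3–5 days. Cells were then cultured in liquid YES 225 at 30°C with 250 rpm shaking to OD 0.2–0.6 before live-cell imaging.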

Where [8] appears, read: MAT ΔREIII HSS, mean of three repeats.

These results are taken from publication PMC11565791 (bioRxiv, 2025).

Take “wildtype swi6: wildtype swi6 open reading frame in MAT ΔREIII HSS strain [reference compound]”: the “'orange' (spreading) reporter cells ON” value in data set [1] (separate experiment with Δckb1, SFigure 1J–L) amounted to 7.04%. The “'green' (nucleation) reporter cells ON” value in data set [2] is 0.36%.
As to “H3Kc9me3 (MLA) mononucleosome, 601 DNA 147 bp”, the binding signal (relative Kd (reference)) in data set [3] worked out at 1. In [4] (histone H3 Kc9me3 (methyl-lysine analog)), this molecule registered a binding signal (relative Kd (pSwi6 on H3Kc9me3 = 1)) of 0.38.
On to “pSwi6: Swi6 co-expressed with Casein Kinase II (CKII) in E. coli”, for which the “specificity for H3K9me3 peptide” value in [5] (H3K9me3 vs H3K9me0 peptide) is on record as ~ 93 X. Moreover, the “preference for H3K9me3 versus H3K9me2 peptides” value in [5] (SFigure 4C) is ~ 2.2 X. In the data set with H3Kc9me3 mononucleosomes (Figure 4D), the “decrease in nucleosome affinity by phosphorylation, overall (pSwi6 vs unpSwi6)” value was found to be 12 X. For the same molecule, the “specificity for H3K9me3 mark on nucleosomes” value with H3Kc9me3 mononucleosomes (H3Kc9me3 vs H3K9me0 nucleosomes) turned out to be 19 X. Also, the “tighter binding to H3Kc9me3 nucleosome than to H3K9me3 peptide” value in the data set with H3Kc9me3 mononucleosomes (Kd nucleosome vs Kd tail peptide) was determined as 1.7 X.
H3K9me0 mononucleosome, 601 DNA 147 bp showed a binding signal (relative Kd (pSwi6 on H3Kc9me3 = 1)) in data set [4] (histone H3K9 unmethylated) of 1.67. Besides, the dissociation constant (Kd) (usually the free concentration of one partner at which half of the binding sites on the other are occupied at equilibrium, for simple one-to-one binding) in data set [6] was 2330 nM.

B1: phosphorylated Swi6 (pSwi6) (natural protein)
chain: MKKGGVRSYRRSSTSKRSVIDDDSEPELPSMTKEAIASHKADSGSSDNEVESDHESKSSSKKLKENAKEEEGGEEEEEDEYVVEKVLKHRMARKGGGYEYLLKWEGYDDPSDNTWSSEADCSGCKQLIEAYWNEHGGRPEPSKRKRTARPKKPEAKEPSPKSRKTDEDKHDKDSNEKIEDVNEKTIKFADKSQEEFNENGPPSGQPNGHIESDNESKSPSQKESNESEDIQIAETPSNVTPKKKPSPEVPKLPDNRELTVKQVENYDSWEDLVSSIDTIERKDDGTLEIYLTWKNGAISHHPSTITNKKCPQKMLQFYESHLTFRENE
On to B1, for which the stoichiometry N (as a rule, the number of molecules, sites or subunits per partner or assembly) in “SEC-MALS + cross-linking” was determined as 8.

B2: swi6^loopX-S18/24A: double mutant of loopX and S18/24A (protein, UniProt P40381 1-328, looked up, variant S18A S24A R93A K94A)
Chromatin-associated protein …: MKKGGVRSYRRSSTSKRAVIDDDAEPELPSMTKEAIASHKADSGSSDNEVESDHESKSSSKKLKENAKEEEGGEEEEEDEYVVEKVLKHRMAAAGGGYEYLLKWEGYDDPSDNTWSSEADCSGCKQLIEAYWNEHGGRPEPSKRKRTARPKKPEAKEPSPKSRKTDEDKHDKDSNEKIEDVNEKTIKFADKSQEEFNENGPPSGQPNGHIESDNESKSPSQKESNESEDIQIAETPSNVTPKKKPSPEVPKLPDNRELTVKQVENYDSWEDLVSSIDTIERKDDGTLEIYLTWKNGAISHHPSTITNKKCPQKMLQFYESHLTFRENE
Regarding B2, the “spreading phenotype” value in data set [1] was “largely mimics that of swi6^S18/24A”.

B3: swi6^S18/24A: swi6 mutant S18A and S24A (protein, UniProt P40381 1-328, looked up, variant S18A S24A)
Chromatin-associated protein …: MKKGGVRSYRRSSTSKRAVIDDDAEPELPSMTKEAIASHKADSGSSDNEVESDHESKSSSKKLKENAKEEEGGEEEEEDEYVVEKVLKHRMARKGGGYEYLLKWEGYDDPSDNTWSSEADCSGCKQLIEAYWNEHGGRPEPSKRKRTARPKKPEAKEPSPKSRKTDEDKHDKDSNEKIEDVNEKTIKFADKSQEEFNENGPPSGQPNGHIESDNESKSPSQKESNESEDIQIAETPSNVTPKKKPSPEVPKLPDNRELTVKQVENYDSWEDLVSSIDTIERKDDGTLEIYLTWKNGAISHHPSTITNKKCPQKMLQFYESHLTFRENE
Turning to B3, the “spreading phenotype” value in data set [1] was “more severe spreading defect than the oligomerization surface mutants alone”. The “H3K9me2 in nucleators versus wildtype” value in the data set on H3K9me2 (300bp bins, SFigure 2) is listed as “H3K9me2 is elevated in almost all nucleators”. The “H3K9me2 level at MAT locus” value in the data set with H3K9me2 (setting [8]) is “maintained similar levels of H3K9me2 to wildtype swi6”. The “distance to the left of tlh2 at which H3K9me2 levels begin to drop” value in the data set on H3K9me2 (tel IIR, relative to wildtype) is ~ 6.4 kb. In the data set on H3K9me3 (setting [8]), the “H3K9me3 level at MAT locus” value was “much more closely mirrored Δswi6”. The “H3K9me2 and H3K9me3 at mei4” value with H3K9me3 (heterochromatin island mei4, SFigure 3A) is “no distinguishable differences”.

B4: FLAG-Swi6^6S/A: 3XFLAG tagged Swi6 S18/24/117–220A (protein, UniProt P40381 1-328, looked up, variant S18A S24A S117A S192A S212A S220A)
Chromatin-associated protein …: MKKGGVRSYRRSSTSKRAVIDDDAEPELPSMTKEAIASHKADSGSSDNEVESDHESKSSSKKLKENAKEEEGGEEEEEDEYVVEKVLKHRMARKGGGYEYLLKWEGYDDPSDNTWSAEADCSGCKQLIEAYWNEHGGRPEPSKRKRTARPKKPEAKEPSPKSRKTDEDKHDKDSNEKIEDVNEKTIKFADKAQEEFNENGPPSGQPNGHIEADNESKSPAQKESNESEDIQIAETPSNVTPKKKPSPEVPKLPDNRELTVKQVENYDSWEDLVSSIDTIERKDDGTLEIYLTWKNGAISHHPSTITNKKCPQKMLQFYESHLTFRENE
modifications: 3XFLAG tag
Take B4: the “FLAG-Swi6 accumulation at nucleation sites versus wildtype” value in data set [7] is reported as “decline in accumulation”.

B5: swi6^loopX: ARK loop in the CD mutant (R93A and K94A) (protein, UniProt P40381 1-328, looked up, variant R93A K94A)
Chromatin-associated protein …: MKKGGVRSYRRSSTSKRSVIDDDSEPELPSMTKEAIASHKADSGSSDNEVESDHESKSSSKKLKENAKEEEGGEEEEEDEYVVEKVLKHRMAAAGGGYEYLLKWEGYDDPSDNTWSSEADCSGCKQLIEAYWNEHGGRPEPSKRKRTARPKKPEAKEPSPKSRKTDEDKHDKDSNEKIEDVNEKTIKFADKSQEEFNENGPPSGQPNGHIESDNESKSPSQKESNESEDIQIAETPSNVTPKKKPSPEVPKLPDNRELTVKQVENYDSWEDLVSSIDTIERKDDGTLEIYLTWKNGAISHHPSTITNKKCPQKMLQFYESHLTFRENE
B5: the “spreading phenotype” value in data set [1] is “moderate spreading defect”.

B6: Swi6^S18/24A-GFP: C-terminally super fold-GFP tagged Swi6 S18/24A (protein, UniProt P40381 1-328, looked up, variant S18A S24A)
Chromatin-associated protein …: MKKGGVRSYRRSSTSKRAVIDDDAEPELPSMTKEAIASHKADSGSSDNEVESDHESKSSSKKLKENAKEEEGGEEEEEDEYVVEKVLKHRMARKGGGYEYLLKWEGYDDPSDNTWSSEADCSGCKQLIEAYWNEHGGRPEPSKRKRTARPKKPEAKEPSPKSRKTDEDKHDKDSNEKIEDVNEKTIKFADKSQEEFNENGPPSGQPNGHIESDNESKSPSQKESNESEDIQIAETPSNVTPKKKPSPEVPKLPDNRELTVKQVENYDSWEDLVSSIDTIERKDDGTLEIYLTWKNGAISHHPSTITNKKCPQKMLQFYESHLTFRENE
modifications: C-terminal superfolder GFP tag
Regarding B6, the “partitioning relative to heterochromatin foci” value in the data set on heterochromatin foci is reported as “partition away from heterochromatin foci”.

B7: FLAG-Swi6^S18/24A: 3XFLAG tagged Swi6 S18/24A (protein, UniProt P40381 1-328, looked up, variant S18A S24A)
Chromatin-associated protein …: MKKGGVRSYRRSSTSKRAVIDDDAEPELPSMTKEAIASHKADSGSSDNEVESDHESKSSSKKLKENAKEEEGGEEEEEDEYVVEKVLKHRMARKGGGYEYLLKWEGYDDPSDNTWSSEADCSGCKQLIEAYWNEHGGRPEPSKRKRTARPKKPEAKEPSPKSRKTDEDKHDKDSNEKIEDVNEKTIKFADKSQEEFNENGPPSGQPNGHIESDNESKSPSQKESNESEDIQIAETPSNVTPKKKPSPEVPKLPDNRELTVKQVENYDSWEDLVSSIDTIERKDDGTLEIYLTWKNGAISHHPSTITNKKCPQKMLQFYESHLTFRENE
modifications: 3XFLAG tag
B7: the “FLAG-Swi6 accumulation at nucleation sites versus wildtype” value in data set [7] is reported as “decline in accumulation”. Also, the “FLAG-Swi6 accumulation at cen I & II” value in data set [7] (versus wildtype, Figure 5E, SFigure 7A) is listed as “accumulates less than wildtype within previously mapped siRNA generating centers”. Also, the “FLAG-Swi6 accumulation at H3K9me2-negative loci” value in data set [7] (versus wildtype, Figure 5F,G) was “accumulates above wildtype at several H3K9me2 negative loci”.

B8: Swi6^6S/A -GFP: C-terminally super fold-GFP tagged Swi6 6S/A (protein, UniProt P40381 1-328, looked up, variant S18A S24A S117A S192A S212A S220A)
Chromatin-associated protein …: MKKGGVRSYRRSSTSKRAVIDDDAEPELPSMTKEAIASHKADSGSSDNEVESDHESKSSSKKLKENAKEEEGGEEEEEDEYVVEKVLKHRMARKGGGYEYLLKWEGYDDPSDNTWSAEADCSGCKQLIEAYWNEHGGRPEPSKRKRTARPKKPEAKEPSPKSRKTDEDKHDKDSNEKIEDVNEKTIKFADKAQEEFNENGPPSGQPNGHIEADNESKSPAQKESNESEDIQIAETPSNVTPKKKPSPEVPKLPDNRELTVKQVENYDSWEDLVSSIDTIERKDDGTLEIYLTWKNGAISHHPSTITNKKCPQKMLQFYESHLTFRENE
modifications: C-terminal superfolder GFP tag
Take B8: the “partitioning relative to heterochromatin foci” value with heterochromatin foci is “partition away from heterochromatin foci”.
